According to PMC6997517 (EBioMedicine, 2020):

Assays:
[1] = test system: TLR4 (HEK-Blue™ hTLR4 cells); assay: SEAP activity assay; assay type: cell-based, human; conditions: LPS-stimulated; absorbance at 620 nm; n ≥ 3
How it was run: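 Seeded at 2 × 10^5/well (24-well) and grown overnight, then treated with a range of test-compound concentrations with or without LPS. Supernatants heat-treated at 65 °C for 10 min. SEAP (NF-κB reporter) detected with HEK-Blue detection medium.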

TLR4 [2] = assay: Cytokine ELISA, LPS-stimulated RAW264.7 cells; assay type: cell-based, murine; conditions: n ≥ 3
How it was run: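 Murine macrophages seeded at 2 × 10^5/well (96-well) or 5 × 10^5/well (24-well) and grown overnight, then treated with test compound and LPS. After 24 h treatment, secreted IFN-β was measured by pre-coated mouse IFN-β ELISA. Mouse IL-6 and mouse TNF-α were measured by ELISA kits.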

[3] = test system: TNFR-mediated NLRP3 inflammasome; assay: NLRP3 inflammasome activation, IL-1β secretion, TNF-α-primed THP-1 cells; assay type: cell-based; conditions: THP-1 primed with recombinant human TNF-α, activated with Nigericin
IL-1 receptor (IL-1R) = assay: IL-8 secretion, IL-1β-activated THP-1 cells; assay type: cell-based, human; conditions: THP-1 activated with IL-1β
TLR4 [4] = assay: NO secretion assay, LPS-stimulated RAW264.7 cells; assay type: cell-based, murine; conditions: absorbance at 550 nm
How it was run: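 RAW264.7 cells seeded at 2 × 10^5/well in 96-well format and grown overnight. After treatment with test compound and LPS, nitric oxide in the culture medium was quantified with a colourimetric NO detection kit.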

TLR4 [5] = assay: Intracellular NO and ROS; assay type: cell-based, murine; conditions: LPS, 50 μM TIP3
How it was run: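 RAW264.7 cells seeded at 1 × 10^6 per 6 cm dish and grown overnight. Stimulated with LPS and treated with test compound. Intracellular NO stained with DAF-FM and ROS with DCF-DA. Cellular fluorescence quantified by flow cytometry.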

TLR4 [6] = assay: Quantitative RT-PCR, LPS-stimulated RAW264.7 cells; assay type: cell-based, murine; conditions: TIP3 50 μM 1 h before LPS 100 ng/ml, 3 h; normalized to β-actin
How it was run: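 Total RNA isolated with TRIzol and reverse-transcribed to cDNA. qPCR run with SYBR Green and gene-specific primers (reference genes β-actin and Gapdh). Relative expression calculated by the ΔΔCt method.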

TLR4 [7] = assay: Cytokine ELISA, LPS-stimulated mBMDMs; assay type: cell-based, mouse; conditions: TIP3 1 h, then LPS 24 h
How it was run: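 Bone marrow flushed from femurs and tibiae of 6–7-week-old C57BL/6J mice, then differentiated with M-CSF (25 ng/ml) for 3–4 days. Cells harvested with trypsin-EDTA and replated; experiments run after 24 h. Cells pretreated with test compound for 1 h, then co-treated with LPS for 24 h. Secreted IL-6 and TNF-α measured by mouse ELISA kits.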

TLR3 = assay: Cytokine ELISA, poly; assay type: cell-based, mouse; conditions: mBMDMs, poly(I:C)
How it was run: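 Bone marrow flushed from femurs and tibiae of C57BL/6J mice (6–7 weeks). Cultured in DMEM/10% FBS with M-CSF (25 ng/ml) for 3–4 days, detached with trypsin-EDTA, replated, and used 24 h later. Seeded and grown overnight, stimulated with poly(I:C) plus test compound. Secreted IFN-β measured after 24 h by mouse IFN-β ELISA.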

hMNCs = assay: Cell viability, hMNCs; assay type: cell-based, human
TLR4 [8] = assay: Cytokine ELISA, LPS-stimulated hMNCs; assay type: cell-based, human
How it was run: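 Commercial human mononuclear cells kept in RPMI 1640 (2·05 mM L-glutamine, 10% FBS, penicillin/streptomycin). Seeded at 2 × 10^5/well and grown overnight. Stimulated with LPS or poly(I:C) alongside test compound. After 24 h, supernatant IL-6 and TNF-α measured by human sandwich ELISA.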

[9] = test system: mice with IMQ-induced psoriasis-like disease; assay: Imiquimod; assay type: in vivo, mouse (C57BL/6)
How it was run: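 C57BL/6 mice (6–7 weeks, specific-pathogen-free) given 62·5 mg of 5% imiquimod cream topically for 5 consecutive days; controls left untreated. Test compound (10 or 50 nmol/g) or PBS given daily, and methotrexate (10 μg/g) as reference, all starting 1 day before the cream. Mice killed after 5 days. Back-skin severity scored on a PASI-based scale.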

[10] = test system: mice with IMQ-induced psoriasis-like disease; assay: Histology and immunohistochemistry of back skin, psoriasis model; assay type: in vivo, mouse (C57BL/6)
How it was run: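 Back-skin lesions from imiquimod-treated C57BL/6 mice fixed in 4% paraformaldehyde, paraffin-embedded and sectioned at 7 μm. H&E staining used for epidermal/dermal thickness, measured by microscopy. Immunohistochemistry done with HRP/DAB detection using primary antibodies to CD68, CD4 and IL-17.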

[11] = test system: lupus-prone mice (MRL/lpr); assay: SLE model, MRL/lpr mice; assay type: in vivo, mouse (MRL/lpr); conditions: 10 nmol/g i.p. daily, 20 days
[12] = TIP3 10 and 50 nmol/g, H&E, five skin samples per group

DYDVCVCH [TIP3]
inhibition of LPS-induced SEAP activity (NF-κB) [1]: hampered the LPS-induced SEAP activity in a dose-dependent manner
LPS-induced IFN-α secretion (TLR4 [2]): significantly prevented in vitro production of proinflammatory cytokines (TNF-α and IL-6) and IFN-α and -β in a dose-dependent manner
LPS-induced IFN-β secretion (TLR4 [2]): significantly prevented in vitro production of proinflammatory cytokines (TNF-α and IL-6) and IFN-α and -β in a dose-dependent manner
LPS-induced IL-6 secretion (TLR4 [2]): significantly prevented in vitro production of proinflammatory cytokines (TNF-α and IL-6) and IFN-α and -β in a dose-dependent manner
LPS-induced TNF-α secretion (TLR4 [2]): significantly prevented in vitro production of proinflammatory cytokines (TNF-α and IL-6) and IFN-α and -β in a dose-dependent manner
IL-1β secretion [3]: not in the TNF-α-primed cells
IL-8 secretion (IL-1 receptor (IL-1R)): did not hinder the secretion of IL-8
LPS-induced extracellular NO secretion (TLR4 [4]): represses the LPS-induced extracellular secretion of NO
intracellular NO (TLR4 [5]; DAF-FM): significantly inhibited
intracellular ROS (TLR4 [5]; DCF-DA): significantly inhibited
Cxcl-10 mRNA expression (TLR4 [6]): significantly inhibited the mRNA expression
Ifn-β mRNA expression (TLR4 [6]): significantly inhibited the mRNA expression
Il-1β mRNA expression (TLR4 [6]): significantly inhibited the mRNA expression
Il-6 mRNA expression (TLR4 [6]): significantly inhibited the mRNA expression
Tnf-α mRNA expression (TLR4 [6]): significantly inhibited the mRNA expression
TLR4-mediated IL-6 secretion (TLR4 [7]): suppressed the TLR4-mediated secretion of IL-6
TLR4-mediated TNF-α secretion (TLR4 [7]): suppressed the TLR4-mediated secretion of IL-6 and TNF-α
TLR3-mediated IFN-β secretion (TLR3): suppressed
cell viability (hMNCs): substantial reproducible outcomes were observed in terms of cell viability
TLR4-mediated IL-6 secretion (TLR4 [8]): significantly inhibited
TLR4-mediated TNF-α secretion (TLR4 [8]): significantly inhibited
effect relative to MTX ([9]; TIP3 10 nmol/g vs MTX 10 μg/g): relatively weaker effect than did the MTX-treated group
spleen weight ([9]; TIP3 50 nmol/g i.p.): significantly decreasing the spleen weight (almost to the weight of normal murine spleen)
body weight ([9]; TIP3 50 nmol/g i.p., vs MTX and TIP3 10 nmol/g): underwent a weight loss as compared to the MTX- and TIP3 (10 nmol/g)-treated groups
inflammation severity of back skin ([9]; TIP3 10 or 50 nmol/g daily): reversal of inflammation severity
PASI score ([9]; TIP3 10 or 50 nmol/g i.p.): did not significantly reduce the PASI score starting from day 2
splenomegaly ([9]; TIP3 10 or 50 nmol/g i.p.): remarkably prevented splenomegaly in a dose-dependent manner
thickness of the dermis [10, 12]: noticeably attenuated thickness of the epidermis (yellow arrowheads) and dermis
thickness of the epidermis [10, 12]: noticeably attenuated thickness of the epidermis
overexpression of CD4 in skin ([10]; immunohistochemistry): effectively attenuated the overexpression of CD68, CD4
overexpression of CD68 in skin ([10]; immunohistochemistry): effectively attenuated the overexpression of CD68
overexpression of IL-17 in skin ([10]; immunohistochemistry): effectively attenuated the overexpression of CD68, CD4, and IL-17
complement C4 [11]: the levels of complement components C4 and C3 were recovered
dsDNA autoantibodies ([11]; ELISA): remained low
serum C3 complement ([11]; ELISA): found to recover
urine albumin ([11]; ELISA): reduced by TIP3 treatment
lymphoid expansion and spleen volume ([11]; vs vehicle): reducing the lymphoid expansion and the spleen volume
